The structures appear in SMILES notation. Several values for one entry are separate records, joined by “and”; a condition that tells them apart may be missing. Identical values can stand only once. Activity calls are given as the source filed them.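 The calls were made as follows: active = mean inhibition at 10 µM of 50% or more; inactive = mean inhibition at 10 µM below 50%.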

This test deals with Huh-7.5 HCV Rluc replicon, luciferase luminescence, 72 h. Put plainly: inhibition of HCV replicon replication, late-stage follow-up, orthogonal assay for HCV NS3 helicase inhibitor project, cell-based, luminescence, Renilla luciferase replicon (AID 623962). As to conditions: at 10 µM; stronger effect = higher value. An outline of the steps:
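Dosing: one concentration, 10 µM in 0.5% DMSO / Assay system: Huh-7.5 HCV Renilla luciferase replicon cells / Benchmarks: DMSO-treated cells as uninhibited reference / Signal: Renilla luciferase luminescence of lysed cells / Schedule: cell attachment 4-5 h, then compound exposure 72 h, 37 °C, 5% CO2 / Read-out basis: % replication inhibition versus DMSO-treated cells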
By inhibition is commonly meant the drop in the measured response relative to a control, in per cent. For `O=C(CCCCCCC(=O)Nc1ccc(-c2nc3ccccc3[nH]2)cc1)Nc1ccc(-c2nc3ccccc3[nH]2)cc1`, the inhibition is 96%.

For `COc1cccc2c(=O)c3cc(Cl)cc(C(=O)Nc4cc(Cl)ccn4)c3[nH]c12`, the inhibition was 73%.

As to `Cc1ccc2nc(-c3ccc4nc(-c5ccc(NC(=O)c6ccc(CNC(=O)OCC7c8ccccc8-c8ccccc87)cc6)cc5)sc4c3)sc2c1S(=O)(=O)O`, the inhibition was 48% (inactive).

In the case of `Cc1ccc2nc(-c3ccc4nc(-c5ccc(NC(=O)c6cccc(Cl)c6)cc5)sc4c3)sc2c1S(=O)(=O)O`, the inhibition was 54%.

Regarding `Cc1ccc2nc(-c3ccc4nc(-c5ccc(NC(=O)c6ccc(C(F)(F)F)c(F)c6)cc5)sc4c3)sc2c1S(=O)(=O)O`, the inhibition is 48% (inactive).

For the molecule `COc1ccc(NC(=O)Nc2ccc(-c3nc4ccc(-c5nc6ccc(C)c(S(=O)(=O)O)c6s5)cc4s3)cc2)cc1`, the inhibition is 21% (inactive).

As for `Cc1cc2sc(-c3ccc4nc(-c5ccc(N)cc5)sc4c3)nc2cc1S(=O)(=O)O`, the inhibition is 28% (inactive).

Consider `Cc1ccc2nc(-c3ccc4nc(-c5ccc(NC(=O)c6cccc(C(F)(F)F)c6F)cc5)sc4c3)sc2c1S(=O)(=O)O`, for which the inhibition was 48% (inactive).

Take `COc1ccc(C(=O)Nc2ccc(-c3nc4ccc(-c5nc6ccc(C)c(S(=O)(=O)O)c6s5)cc4s3)cc2)cc1`: the inhibition is 64%.

Regarding `Cc1ccc2nc(-c3ccc4nc(-c5ccc(NC(=O)c6ccncc6)cc5)sc4c3)sc2c1S(=O)(=O)O`, the inhibition is 59%.

For `Cc1ccc2nc(-c3ccc(NC(=O)c4ccc(NC(=O)c5ccc(C(F)(F)F)cc5)cc4)cc3)sc2c1S(=O)(=O)O`, the inhibition was 4% (inactive).

`CS(=O)(=O)c1ccc2nc(NC(=O)c3ccc4ncsc4c3)sc2c1`: the inhibition is 55%.

Turning to `Cc1ccc2nc(-c3ccc(NC(=O)c4ccc(NC(=O)c5ccc(NC(=O)OCC6c7ccccc7-c7ccccc76)cc5)cc4)cc3)sc2c1S(=O)(=O)O`, the inhibition was -14% (inactive).

Take `Cc1ccc2nc(-c3ccc4nc(-c5ccc(NC(=O)Nc6ccc(C(F)(F)F)cc6)cc5)sc4c3)sc2c1S(=O)(=O)O`: the inhibition is 7% (inactive).

As to `CC(=O)Nc1ccc(-c2nc3ccc(-c4nc5ccc(C)c(S(=O)(=O)O)c5s4)cc3s2)cc1`, the inhibition is 26% (inactive).

Consider `Cc1ccc2nc(-c3ccc(N)cc3)sc2c1S(=O)(=O)O`, for which the inhibition is 0% (inactive).

`COc1ccc2sc(NC(=O)c3ccc4ncsc4c3)nc2c1`: the inhibition is 60%.

As to `Cc1ccc2nc(-c3ccc4nc(-c5ccc(NC(=O)c6ccc(Cl)c(Cl)c6)cc5)sc4c3)sc2c1S(=O)(=O)O`, the inhibition was 43% (inactive).

Regarding `Cc1ccc2nc(-c3ccc4nc(-c5ccc(NC(=O)c6ccc(C(F)(F)F)cc6)cc5)sc4c3)sc2c1S(=O)(=O)O`, the inhibition is 44% (inactive).

`Cc1ccc2nc(-c3ccc4nc(-c5ccc(NC(=O)c6cccc(C(F)(F)F)c6)cc5)sc4c3)sc2c1S(=O)(=O)O`: the inhibition was 41% (inactive).

Regarding `Cc1ccc2nc(-c3ccc(NC(=S)Nc4ccccc4Br)cc3)sc2c1`, the inhibition was 80%.

In the case of `Cc1cc(C(O)(c2ccc(Nc3ccccc3)cc2)c2ccc(Nc3ccc(S(=O)(=O)O)cc3)cc2)ccc1N` (stereo not given), the inhibition was 23% (inactive).

As to `Cc1ccc2nc(-c3ccc4nc(-c5ccc6nc(-c7ccc(N)cc7)sc6c5)sc4c3)sc2c1S(=O)(=O)O` (tested in a mixture with another compound), the inhibition was 0% (inactive).

As for `Cc1ccc2nc(-c3ccc4nc(-c5ccc(NC(=O)Nc6ccc(Cl)cc6)cc5)sc4c3)sc2c1S(=O)(=O)O`, the inhibition was 35% (inactive).

For `Cc1ccc2nc(-c3ccc4nc(-c5ccc6nc(-c7ccc(N)cc7)sc6c5)sc4c3)sc2c1S(=O)(=O)O`, the inhibition is 59%.

Consider `Cc1ccc2nc(-c3ccc4nc(-c5ccc(NC(=O)c6ccc(NC(=O)OCC7c8ccccc8-c8ccccc87)cc6)cc5)sc4c3)sc2c1S(=O)(=O)O`, for which the inhibition is 57%.

For the molecule `CCOc1ccc2c(NNC(=O)c3cnccn3)c3c(nc2c1)CCCC3`, the inhibition was 81%.

With `Cc1ccc2c(sc(-c3ccc4c(c3)sc(-c3ccc5c(c3)sc(-c3ccc(N(C)C)cc3)[n+]5C)[n+]4C)[n+]2C)c1S(=O)(=O)O` (tested in a mixture with another compound), the inhibition was -16% (inactive).

Turning to `Cc1ccc2nc(-c3ccc4nc(-c5ccc(NC(=O)c6c(F)cccc6C(F)(F)F)cc5)sc4c3)sc2c1S(=O)(=O)O`, the inhibition is 55%.

Take `Cc1cc2sc(-c3ccc(N)cc3)nc2cc1S(=O)(=O)O`: the inhibition is 0% (inactive).

With `CCN(CC)c1ccc(-c2nc3ccc(C)c(S(=O)(=O)O)c3s2)cc1`, the inhibition was 0% (inactive).

Take `Cc1ccc2nc(-c3ccc4nc(-c5ccc(N(C)C(=O)c6ccc7ccccc7c6)cc5)sc4c3)sc2c1S(=O)(=O)O`: the inhibition was 24% (inactive).

For `Cc1ccc2nc(-c3ccc4nc(-c5ccc(NC(=O)Nc6ccccc6)cc5)sc4c3)sc2c1S(=O)(=O)O`, the inhibition is -18% (inactive).

Regarding `Cc1ccc2nc(-c3ccc(NC(=O)c4ccc(NS(=O)(=O)c5ccccc5)cc4)cc3)sc2c1S(=O)(=O)O`, the inhibition was -73% (inactive).

As for `O=C(Nc1nc2ccc(Br)cc2s1)c1ccc2ncsc2c1`, the inhibition is 25% (inactive).

`Cc1ccc2nc(-c3ccc4nc(-c5ccc(NC(=O)c6ccc(N(C)C)cc6)cc5)sc4c3)sc2c1S(=O)(=O)O`: the inhibition is 22% (inactive).

As to `Cc1ccc2nc(-c3ccc4nc(-c5ccc(NC(=O)Nc6ccc(F)cc6)cc5)sc4c3)sc2c1S(=O)(=O)O`, the inhibition is 17% (inactive).

For `Cc1ccc2nc(-c3ccc(NC(=O)c4ccc(NC(=S)Nc5ccccc5)cc4)cc3)sc2c1S(=O)(=O)O`, the inhibition was -13% (inactive).

For the molecule `CN1CCN(Cc2cc(CN3CCN(C)CC3)c(O)c(=O)c(CN3CCN(C)CC3)c2)CC1`, the inhibition is 46% (inactive).

For the molecule `Cc1ccc2nc(-c3ccc4nc(-c5ccc(NC(=O)c6ccc(N)cc6)cc5)sc4c3)sc2c1S(=O)(=O)O`, the inhibition is 33% (inactive).

Turning to `COc1ccc(S(=O)(=O)Nc2ccc(-c3nc4ccc(-c5nc6ccc(C)c(S(=O)(=O)O)c6s5)cc4s3)cc2)cc1`, the inhibition is 44% (inactive).

Turning to `CCOc1ccc2nc(NC(=O)c3ccc4ncsc4c3)sc2c1`, the inhibition is 99%.

On to `Cc1ccc2nc(-c3ccc4nc(-c5ccc(NS(=O)(=O)c6ccc(C(F)(F)F)cc6)cc5)sc4c3)sc2c1S(=O)(=O)O`, for which the inhibition is -7% (inactive).

For the molecule `Cc1ccc2nc(-c3ccc4nc(-c5ccc(NC(=O)c6cc(F)cc(C(F)(F)F)c6)cc5)sc4c3)sc2c1S(=O)(=O)O`, the inhibition was 51%.

As for `Cc1ccc2nc(-c3ccc4nc(-c5ccc(NC(=O)c6ccc7nc(-c8ccc(N)cc8)sc7c6)cc5)sc4c3)sc2c1S(=O)(=O)O`, the inhibition is 37% (inactive).

For `Cc1ccc2nc(-c3ccc4nc(-c5ccc(NC(=O)c6ccc7ncoc7c6)cc5)sc4c3)sc2c1S(=O)(=O)O`, the inhibition is 15% (inactive).

On to `Cc1ccc2nc(-c3ccc4nc(-c5ccc(NC(=O)c6ccc(Br)cc6)cc5)sc4c3)sc2c1S(=O)(=O)O`, for which the inhibition is 7% (inactive).

`Cc1ccc2nc(-c3ccc4nc(-c5ccc(NC(=O)c6ccccc6C(F)(F)F)cc5)sc4c3)sc2c1S(=O)(=O)O`: the inhibition is 0% (inactive).

As for `Cc1ccc2nc(-c3ccc4nc(-c5ccc(NC(=S)Nc6ccccc6)cc5)sc4c3)sc2c1S(=O)(=O)O`, the inhibition was 9% (inactive).

With `Cc1ccc2nc(-c3ccc4nc(-c5ccc6nc(-c7ccc8nc(-c9ccc(N)cc9)sc8c7)sc6c5)sc4c3)sc2c1S(=O)(=O)O`, the inhibition was 0% (inactive) and 45% (inactive).

In the case of `Cc1ccc2nc(-c3ccc4nc(-c5ccc(NC(=O)c6cc(C(F)(F)F)ccc6F)cc5)sc4c3)sc2c1S(=O)(=O)O`, the inhibition was 39% (inactive).

As to `Cc1ccc2nc(-c3ccc(NC(=O)c4ccc(C(F)(F)F)cc4)cc3)sc2c1S(=O)(=O)O`, the inhibition was 11% (inactive).

With `CCN(CC)c1ccc(-c2nc3ccc(-c4nc5ccc(C)c(S(=O)(=O)O)c5s4)cc3s2)cc1`, the inhibition is 0% (inactive).

On to `Cc1ccc(NC(=O)Nc2ccc(-c3nc4ccc(-c5nc6ccc(C)c(S(=O)(=O)O)c6s5)cc4s3)cc2)cc1`, for which the inhibition was 43% (inactive).

With `Cc1ccc2nc(-c3ccc4nc(-c5ccc(NC(=O)c6ccc(F)cc6)cc5)sc4c3)sc2c1S(=O)(=O)O`, the inhibition was 50%.

As for `Cc1ccc2nc(-c3ccc(NC(=O)c4ccc(NC(=O)c5ccccc5)cc4)cc3)sc2c1S(=O)(=O)O`, the inhibition was 19% (inactive).

With `Cc1ccc2nc(-c3ccc4nc(NC(=O)c5ccc6ncoc6c5)sc4c3)sc2c1`, the inhibition is 90%.

In the case of `Cc1ccc2nc(-c3ccc4nc(-c5ccc(NC(=O)c6ccc(Cl)cc6)cc5)sc4c3)sc2c1S(=O)(=O)O`, the inhibition is 42% (inactive).

As for `Cc1ccc2nc(-c3ccc4nc(-c5ccc(NCc6ccccc6)cc5)sc4c3)sc2c1S(=O)(=O)O`, the inhibition was -64% (inactive).

Turning to `Cc1ccc2nc(-c3ccc4nc(-c5ccc(NC(=O)c6ccc(C(C)(C)C)cc6)cc5)sc4c3)sc2c1S(=O)(=O)O`, the inhibition was 51%.

Turning to `Cc1ccc2nc(-c3ccc4nc(-c5ccc(NC(=O)c6cc(C(F)(F)F)cc(C(F)(F)F)c6)cc5)sc4c3)sc2c1S(=O)(=O)O`, the inhibition is 60%.

As to `Cc1ccc2nc(-c3ccc4nc(-c5ccc(NC(=O)c6cccc7ccccc67)cc5)sc4c3)sc2c1S(=O)(=O)O`, the inhibition is -9% (inactive).

`Cc1ccc2nc(-c3ccc4nc(-c5ccc(NC(=O)c6cccnc6)cc5)sc4c3)sc2c1S(=O)(=O)O`: the inhibition is 51%.

Take `O=C(Nc1ccc(-c2nc3ccccc3[nH]2)cc1)c1ccc2ncsc2c1`: the inhibition is -7% (inactive).

`Cc1ccc2nc(-c3ccc4nc(-c5ccc(NC(=O)c6ccc7nc(-c8ccc(NC(=O)OCC9c%10ccccc%10-c%10ccccc%109)cc8)sc7c6)cc5)sc4c3)sc2c1S(=O)(=O)O`: the inhibition is 42% (inactive) and 44% (inactive).

The values are drawn from PubChem BioAssay AID623962 (The Scripps Research Institute Molecular Screening Center, 2012).
